Measured values published in ChEMBL document CHEMBL3102739, “Synthesis and antiproliferative activity of conformationally restricted 1,2,3-triazole analogues of combretastatins in the sea urchin embryo model and against human cancer cell lines” (Bioorg Med Chem, 2014).

What was measured:
[1] = Growth inhibition of human SF539 cells after 48 hrs by SRB assay; assay type: functional; settings: SF-539, 48 h
[2] = Growth inhibition of human UO31 cells after 48 hrs by SRB assay; assay type: functional; settings: UO-31, 48 h
[3] = Growth inhibition of human UACC257 cells after 48 hrs by SRB assay; assay type: functional; settings: UACC-257, 48 h
COLO 205 = assay: Growth inhibition of human COLO205 cells after 48 hrs by SRB assay; assay type: functional; settings: COLO 205, 48 h
HT-29 = assay: Growth inhibition of human HT-29 cells after 48 hrs by SRB assay; assay type: functional; settings: HT-29, 48 h
MDA-MB-435 = assay: Growth inhibition of human MDA-MB-435 cells after 48 hrs by SRB assay; assay type: functional; settings: MDA-MB-435, 48 h
M14 = assay: Growth inhibition of human M14 cells after 48 hrs by SRB assay; assay type: functional; settings: M14, 48 h
[4] = Growth inhibition of human EKVX cells after 48 hrs by SRB assay; assay type: functional
SNB-19 = assay: Growth inhibition of human SNB19 cells after 48 hrs by SRB assay; assay type: functional; settings: SNB-19, 48 h
Paracentrotus lividus [5] = assay: Antimitotic activity against sea urchin embryo free-swimming blastula model assessed as embryo spinning compound treated at 8 to 10 hrs post-fertilization measured after 0.25 to 20 hrs; assay type: functional, Blastula stage
HCT-116 = assay: Growth inhibition of human HCT116 cells after 48 hrs by SRB assay; assay type: functional; settings: HCT-116, 48 h
CAKI-1 = assay: Growth inhibition of human CAKI-1 cells after 48 hrs by SRB assay; assay type: functional; settings: CAKI-1, 48 h
T47D = assay: Growth inhibition of human T47D cells after 48 hrs by SRB assay; assay type: functional
CCRF-CEM = assay: Growth inhibition of human CCRF-CEM cells after 48 hrs by SRB assay; assay type: functional
786-0 = assay: Growth inhibition of human 786-0 cells after 48 hrs by SRB assay; assay type: functional; settings: 786-0, 48 h
A498 = assay: Growth inhibition of human A498 cells after 48 hrs by SRB assay; assay type: functional; settings: A498, 48 h
TK-10 = assay: Growth inhibition of human TK10 cells after 48 hrs by SRB assay; assay type: functional; settings: TK-10, 48 h
NCI-H226 = assay: Growth inhibition of human NCI-H226 cells after 48 hrs by SRB assay; assay type: functional; settings: NCI-H226, 48 h
Paracentrotus lividus [6] = assay: Antimitotic activity against sea urchin embryo model assessed as cleavage alteration of fertilized egg compound treated at 8 to 20 mins post-fertilization and 45 to 55 mins prior to first mitotic cycle completion measured 2.5 to 5.5 hrs post-fertilization; assay type: functional
How it was run: (§1)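 Fertilized eggs are exposed 8–20 min after fertilization to 2-fold decreasing concentrations. Stocks are 10 mM in DMSO, then diluted 10-fold in 95% EtOH; final DMSO is at most 0.05% and EtOH at most 1%. Embryos are kept as a monolayer, up to 2000 embryos/mL, in filtered seawater at room temperature. The value is the threshold concentration giving cleavage alteration, embryo death before hatching or full mitotic arrest. Duplicates were run.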

[7] = Growth inhibition of human OVCAR4 cells after 48 hrs by SRB assay; assay type: functional; settings: OVCAR-4, 48 h
U-251 = assay: Growth inhibition of human U251 cells after 48 hrs by SRB assay; assay type: functional; settings: U-251, 48 h
[8] = Growth inhibition of human HOP92 cells after 48 hrs by SRB assay; assay type: functional; settings: HOP-92, 48 h
UACC-62 = assay: Growth inhibition of human UACC62 cells after 48 hrs by SRB assay; assay type: functional; settings: UACC-62, 48 h
[9] = Growth inhibition of human HCC2998 cells after 48 hrs by SRB assay; assay type: functional; settings: HCC 2998, 48 h
LOX IMVI = assay: Growth inhibition of human LOXIMVI cells after 48 hrs by SRB assay; assay type: functional
RPMI-8226 = assay: Growth inhibition of human RPMI8226 cells after 48 hrs by SRB assay; assay type: functional; settings: RPMI-8226, 48 h
[10] = Growth inhibition of human NCI-ADR-RES cells after 48 hrs by SRB assay; assay type: functional
OVCAR-3 = assay: Growth inhibition of human OVCAR3 cells after 48 hrs by SRB assay; assay type: functional; settings: OVCAR-3, 48 h
Paracentrotus lividus [11] = assay: Antimitotic activity against sea urchin embryo model assessed as cleavage arrest of fertilized egg compound treated at 8 to 20 mins post-fertilization and 45 to 55 mins prior to first mitotic cycle completion measured 2.5 to 5.5 hrs post-fertilization; assay type: functional; how it was run: as §1
SF-268 = assay: Growth inhibition of human SF268 cells after 48 hrs by SRB assay; assay type: functional; settings: SF-268, 48 h
[12] = Growth inhibition of human OVCAR5 cells after 48 hrs by SRB assay; assay type: functional; settings: OVCAR-5, 48 h
NCI-H460 = assay: Growth inhibition of human NCI-H460 cells after 48 hrs by SRB assay; assay type: functional; settings: NCI-H460, 48 h
SR = assay: Growth inhibition of human SR cells after 48 hrs by SRB assay; assay type: functional
IGROV-1 = assay: Growth inhibition of human IGROV1 cells after 48 hrs by SRB assay; assay type: functional; settings: IGROV-1, 48 h
SK-OV-3 = assay: Growth inhibition of human SKOV3 cells after 48 hrs by SRB assay; assay type: functional; settings: SK-OV-3, 48 h
HOP-62 = assay: Growth inhibition of human HOP62 cells after 48 hrs by SRB assay; assay type: functional; settings: HOP-62, 48 h
MOLT-4 = assay: Growth inhibition of human MOLT4 cells after 48 hrs by SRB assay; assay type: functional; settings: MOLT-4, 48 h
PC-3 = assay: Growth inhibition of human PC3 cells after 48 hrs by SRB assay; assay type: functional; settings: PC-3, 48 h
OVCAR-8 = assay: Growth inhibition of human OVCAR8 cells after 48 hrs by SRB assay; assay type: functional; settings: OVCAR-8, 48 h
ACHN = assay: Growth inhibition of human ACHN cells after 48 hrs by SRB assay; assay type: functional
A549 = assay: Growth inhibition of human A549 cells after 48 hrs by SRB assay; assay type: functional; settings: A549, 48 h
SK-MEL-2 = assay: Growth inhibition of human SK-MEL-2 cells after 48 hrs by SRB assay; assay type: functional; settings: SK-MEL-2, 48 h
HL-60(TB) = assay: Growth inhibition of human HL-60(TB) cells after 48 hrs by SRB assay; assay type: functional; settings: HL-60, 48 h
HCT-15 = assay: Growth inhibition of human HCT15 cells after 48 hrs by SRB assay; assay type: functional; settings: HCT-15, 48 h
NCI-H322M = assay: Growth inhibition of human NCI-H322M cells after 48 hrs by SRB assay; assay type: functional
[13] = Growth inhibition of human RXF393 cells after 48 hrs by SRB assay; assay type: functional; settings: RXF 393, 48 h
NCI-H23 = assay: Growth inhibition of human NCI-H23 cells after 48 hrs by SRB assay; assay type: functional; settings: NCI-H23, 48 h

## COc1ccc(-c2nn[nH]c2-c2cc(OC)c(OC)c(OC)c2)cc1
[1]
  GI50: < 0.01 µM
[2]
  GI50: 1.21 µM
[3]
  GI50: < 0.01 µM
COLO 205
  GI50: 0.033 µM
HT-29
  GI50: < 0.01 µM
MDA-MB-435
  GI50: < 0.01 µM
M14
  GI50: < 0.01 µM
[4]
  GI50: < 0.01 µM
SNB-19
  GI50: < 0.01 µM
Paracentrotus lividus [5]
  EC: 0.1 µM
HCT-116
  GI50: < 0.01 µM
CAKI-1
  GI50: < 0.01 µM
T47D
  GI50: 2.66 µM
CCRF-CEM
  GI50: < 0.01 µM
786-0
  GI50: < 0.01 µM
A498
  GI50: < 0.01 µM
TK-10
  GI50: < 0.01 µM
NCI-H226
  GI50: 0.051 µM
Paracentrotus lividus [6]
  EC: 0.005 µM
[7]
  GI50: < 0.01 µM
U-251
  GI50: < 0.01 µM
[8]
  GI50: < 0.01 µM
UACC-62
  GI50: < 0.01 µM
[9]
  GI50: < 0.01 µM
LOX IMVI
  GI50: < 0.01 µM
RPMI-8226
  GI50: < 0.01 µM
[10]
  GI50: < 0.01 µM
OVCAR-3
  GI50: < 0.01 µM
Paracentrotus lividus [11]
  EC: 0.02 µM
SF-268
  GI50: 0.021 µM
[12]
  GI50: < 0.01 µM
NCI-H460
  GI50: < 0.01 µM
SR
  GI50: < 0.01 µM
IGROV-1
  GI50: < 0.01 µM
SK-OV-3
  GI50: < 0.01 µM
HOP-62
  GI50: < 0.01 µM
MOLT-4
  GI50: 0.012 µM
PC-3
  GI50: 0.043 µM
OVCAR-8
  GI50: < 0.01 µM
ACHN
  GI50: 0.015 µM
A549
  GI50: < 0.01 µM
SK-MEL-2
  GI50: < 0.01 µM
HL-60(TB)
  GI50: < 0.01 µM
HCT-15
  GI50: < 0.01 µM
NCI-H322M
  GI50: < 0.01 µM
[13]
  GI50: < 0.01 µM
NCI-H23
  GI50: < 0.01 µM

## COc1ccc(-c2nn[nH]c2-c2cc(OC)c3c(c2OC)OCO3)cc1
[1]
  GI50: 0.909 µM
[2]
  GI50: 2.96 µM
[3]
  GI50: 0.595 µM
COLO 205
  GI50: 0.884 µM
HT-29
  GI50: 0.376 µM
MDA-MB-435
  GI50: 0.193 µM
M14
  GI50: 0.341 µM
[4]
  GI50: 2.79 µM
SNB-19
  GI50: 1.8 µM
Paracentrotus lividus [5]
  EC: >5 µM
HCT-116
  GI50: 0.353 µM
CAKI-1
  GI50: 0.762 µM
T47D
  GI50: 0.716 µM
CCRF-CEM
  GI50: 0.684 µM
786-0
  GI50: 1.4 µM
A498
  GI50: 0.353 µM
TK-10
  GI50: 6.37 µM
NCI-H226
  GI50: 15.2 µM
Paracentrotus lividus [6]
  EC: 0.5 µM
[7]
  GI50: 4.68 µM
U-251
  GI50: 0.362 µM
[8]
  GI50: 0.5 µM
UACC-62
  GI50: 0.42 µM
[9]
  GI50: 1.11 µM
LOX IMVI
  GI50: 0.547 µM
RPMI-8226
  GI50: 0.816 µM
[10]
  GI50: 0.296 µM
OVCAR-3
  GI50: 0.363 µM
Paracentrotus lividus [11]
  EC: >4 µM
SF-268
  GI50: 4.02 µM
[12]
  GI50: 3.63 µM
NCI-H460
  GI50: 0.409 µM
SR
  GI50: 0.304 µM
IGROV-1
  GI50: 0.72 µM
SK-OV-3
  GI50: 0.854 µM
HOP-62
  GI50: 0.899 µM
MOLT-4
  GI50: 0.529 µM
PC-3
  GI50: 1.93 µM
OVCAR-8
  GI50: 1.32 µM
ACHN
  GI50: 6.79 µM
A549
  GI50: 0.532 µM
SK-MEL-2
  GI50: 0.326 µM
HL-60(TB)
  GI50: 0.307 µM
HCT-15
  GI50: 0.454 µM
NCI-H322M
  GI50: 2.89 µM
[13]
  GI50: 0.657 µM
NCI-H23
  GI50: 1 µM
